Bioassay records as filed in PubChem.
This is a sample that favours compounds with a hit; in the whole collection about 2% have one here.
Beta2AR agonist: agonists of human beta-2 adrenergic receptor inducing internalization; response, % (test concentration not listed); Am2.2-beta2AR cells, FAP receptor internalization, flow cytometry; 340,000 tested, 0.43% active; AID 504454; P07550;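 active = response above a set limit, near 3 SD of response in nonfluorescent compounds, cut at about 42% in these data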
Hep lipid drop: modulators of hepatic lipid droplet formation; AML12 mouse hepatocytes, oleate lipid droplets, BODIPY imaging; inhibition, % at 6.5 µM; 240,000 tested, 0.4% active; AID 1656;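 active = lipid droplet intensity inhibited by at least 50%, with more than 500 cells counted; inconclusive = wells with under 300 cells, treated as cytotoxic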
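System: AML12 hepatocytes (mouse). Probe or stimulus: oleic acid at 100 µM to induce lipid droplet formation. Times: overnight treatment with compound plus oleate. Detection: Image-based BODIPY and DAPI two-channel analysis. Evaluation: percent inhibition of filter-corrected integrated lipid droplet intensity per well.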
TAG inh: inhibitors of triacylglycerol accumulation | H9c2 cells, Nile Red lipid (TAG) fluorescence; cells loaded with 200 µM oleic acid | inhibition, % at 12.5 µM | 230,000 tested, 0.66% active;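 active = pattern-corrected inhibition of lipid staining of at least 50% with the nuclear-stain viability signal not falling by more than 50%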
Arrestin-AP2 inh: blocks beta-arrestin peptide binding to AP2 adaptin; inhibition, % at 10 µM; FITC-arrestin peptide / GST-AP2 beads, flow cytometry; AP2 beta2 appendage carries R879A mutation; AID 504490; 340,000 tested, 0.31% active;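 active = inhibition above a set limit, near 3 SD of compounds lacking own fluorescence, cut at about 54% in these data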
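Material – GST-tagged AP2 beta2-adaptin appendage (R879A) on 4 µm glutathione beads · Probe or stimulus – fluorescein-tagged arrestin peptide at 50 nM final · Timing – 12 min plus 1 h, RT · Detection – bead flow cytometry, FITC channel · Read-out basis – inhibition as reduced fluorescein signal on beads, percent · Medium – PBS plus Tween 20 (0.05%) and BSA (0.1%)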
GRK2 aptamer HTS: human GRK2 inhibition via aptamer displacement | P25098 | bead flow cytometry, FAM-aptamer displacement from GRK2 | inhibition of aptamer binding, % at 10 µM | 330,000 tested, 0.59% active | AID 488847;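 active = inhibition of aptamer binding above 40%, roughly 3 SD of noise, on plates passing a quality check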;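 note: median bead fluorescence of bound FAM aptamer so fluorescent compounds give negative values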
NTR1 ag: NTR1 (human) agonism. P30989. NTR1-U2OS beta-arrestin-GFP spot imaging, agonist mode. activation, % at 20 µM. 330,000 tested, 0.17% active. AID 493036;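 active = activation at or above 40% of the spot to cytoplasm intensity ratio, with at least 20 cells analyzed; inconclusive = wells under 20 cells, flagged as cytotoxic or low count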
Target sequence (P30989 whole entry, looked up): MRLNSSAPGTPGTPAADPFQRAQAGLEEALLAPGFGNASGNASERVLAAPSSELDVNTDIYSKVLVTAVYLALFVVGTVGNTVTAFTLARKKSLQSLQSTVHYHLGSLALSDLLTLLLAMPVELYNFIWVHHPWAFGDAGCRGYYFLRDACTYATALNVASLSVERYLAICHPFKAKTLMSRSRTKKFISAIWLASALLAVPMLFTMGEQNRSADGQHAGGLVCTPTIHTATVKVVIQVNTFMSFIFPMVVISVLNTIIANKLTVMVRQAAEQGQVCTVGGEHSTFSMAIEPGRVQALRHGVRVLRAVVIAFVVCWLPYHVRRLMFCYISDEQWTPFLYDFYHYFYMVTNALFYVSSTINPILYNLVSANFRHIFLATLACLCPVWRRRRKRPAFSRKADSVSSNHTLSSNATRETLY
Beta2AR ag CP1: human beta-2 adrenergic receptor agonism, cherry pick | Am2.2-beta2AR cells, FAP surface receptor, flow cytometry; active compounds read low | percent response (surface receptor), % at 10 µM | shares compounds with Beta2AR agonist | 1,100 tested, 25% active;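 active = surface receptor percent response at or below 58%, roughly 3 SD from nonfluorescent compounds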
FAP fluor counter: counter-screen for beta-2AR agonists: fluorescence in Am2.2 cells; FAP fluorogen flow cytometry, fluorescence counterscreen; active compounds read low; 1,100 tested, under 10 active; AID 588765; shares compounds with Beta2AR agonist; calls only at 10 µM;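 active = percent response below a set limit in fluorescence channel 1 and below 50% in channel 8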
Of the large screens only hits and unclear results are named; the others gave an inactive call (follow-up assays come after a bar, where shown).

CN(C)c1ccc(-c2noc(C3CCN(S(=O)(=O)c4cccc(Cl)c4)CC3)n2)cc1	Beta2AR agonist 65 (no result: TAG inh) | Beta2AR ag CP1 39 | FAP fluor counter inactive
CC(O)c1c(OCc2ccccc2)ncnc1OCc1ccccc1 (configuration not stated)	Beta2AR agonist 98 | Beta2AR ag CP1 inactive | FAP fluor counter inactive
Cc1ccc2c(c1)C1CN(C)CCC1N2C(=O)c1ccccc1NS(=O)(=O)c1cccc(C(F)(F)F)c1 (configuration not stated)	Beta2AR agonist 67.0 (no result: TAG inh) | Beta2AR ag CP1 inactive | FAP fluor counter inactive
N#Cc1ccc(C(c2nnnn2C2CCCC2)N2CCC(Cc3ccccc3)CC2)cc1 (configuration not stated)	none (no result: Hep lipid drop)
O=C(CSc1nnc(CNC(=O)c2c(F)cccc2F)o1)NCc1ccc2c(c1)OCO2	none (no result: Beta2AR agonist, Hep lipid drop, Arrestin-AP2 inh, GRK2 aptamer HTS, NTR1 ag)
CC(=O)c1ccccc1NC(=O)COC(=O)CCC1CCCC1	none (no result: Hep lipid drop)
Cc1ccc(C(=O)N2CCN(c3ncccn3)CC2)c(C)c1	none (no result: TAG inh)
COc1cc(C(=O)Nc2cccc(C)n2)ccc1OCC(=O)N1CCOCC1	none (no result: Hep lipid drop)
COc1ccccc1C(C)Nc1nc(-c2cccnc2)nc2ccccc12 (configuration not stated)	none (no result: TAG inh) | Beta2AR ag CP1 inactive | FAP fluor counter inactive
CC(=O)Nc1ccc(-c2nnc(SCc3ccc(C)cc3)n2C)cc1	Beta2AR agonist 42 | Beta2AR ag CP1 inactive | FAP fluor counter inactive
O=C(c1ccc(OC2CCN(Cc3ccc(C(F)(F)F)cc3)CC2)cc1)N1CCCCC1	Beta2AR agonist 61.6 (no result: TAG inh) | Beta2AR ag CP1 8.5 | FAP fluor counter inactive
CC1C/C(=N\NC(N)=S)c2cc(Cl)ccc2S1 (configuration not stated)	none | Beta2AR ag CP1 inactive | FAP fluor counter inactive
CCCCN(C)CCNC(=O)c1cc(-c2cccnc2)nc2ccc(S(=O)(=O)N3CCC(C)CC3)cc12	Beta2AR agonist 46.4 (no result: TAG inh) | Beta2AR ag CP1 inactive | FAP fluor counter inactive
CCn1c(=S)sc2c(=O)n(CC(=O)Nc3ccccc3OC)c(C)nc21	none (no result: TAG inh)
COCCNC(=O)C1(C)CCCN(C(=O)c2ccccc2C(F)(F)F)C1 (configuration not stated)	none (no result: Beta2AR agonist, Hep lipid drop, Arrestin-AP2 inh, GRK2 aptamer HTS, NTR1 ag)
CC(CCc1ccc(O)cc1)NCCC(c1ccccc1)c1ccccc1 (configuration not stated)	none (no result: TAG inh) | Beta2AR ag CP1 inactive | FAP fluor counter inactive
CCC(C)(C)c1ccc(OCCCC[n+]2cccc(C)c2C)c(C(C)(C)CC)c1	Beta2AR agonist 56 (no result: GRK2 aptamer HTS) | Beta2AR ag CP1 inactive | FAP fluor counter inactive
Cn1c(=N)n(CC(=O)c2ccc(Br)cc2)c2ccccc21	Beta2AR agonist 43.0 (no result: Hep lipid drop) | Beta2AR ag CP1 16.4 | FAP fluor counter inactive
Cc1ccc(NC2CCCN(C(=O)c3cn(C)c4ccccc34)C2)cc1C (configuration not stated)	none
COc1ccc(OCC(=O)Nc2ccc(NC(=O)c3cccs3)cc2)cc1	Beta2AR agonist 54.5 (no result: TAG inh) | Beta2AR ag CP1 inactive | FAP fluor counter inactive
CC(Nc1nc(-c2cccnc2)nc2ccccc12)c1ccccc1 (configuration not stated)	none (no result: Beta2AR agonist, Hep lipid drop, Arrestin-AP2 inh, GRK2 aptamer HTS, NTR1 ag)
CCCNC(=O)Cn1c(=O)/c(=C\c2ccc(-c3ccc([N+](=O)[O-])cc3)o2)s/c1=C\C(=O)C(C)(C)C	none (no result: Beta2AR agonist, TAG inh, NTR1 ag)
COc1cccc(CNc2nc(-c3cccnc3)nc3ccccc23)c1	none | Beta2AR ag CP1 inactive | FAP fluor counter inactive
CN(C(=O)CS(=O)(=O)c1cccc(Cl)c1)c1ccccc1	none
Oc1ccccc1/C=N/Nc1nc2ccccc2o1	TAG inh 63 | Beta2AR ag CP1 inactive | FAP fluor counter inactive
COc1cccc(CN(C)S(=O)(=O)c2ccc3c(c2)OCCO3)c1	none (no result: Hep lipid drop, GRK2 aptamer HTS)
CC(OC(=O)c1ncc(Cl)c(Cl)c1Cl)C(=O)NC1(C#N)CCCCC1 (configuration not stated)	none (no result: Hep lipid drop)
Cc1ccc(N2NC(=O)/C(=C/c3ccc(-c4ccc(Cl)c(C(=O)O)c4)o3)C2=O)cc1	none (no result: TAG inh)
COC(=O)c1ccc(NC(=O)C2CC(=O)OC2c2ccccc2)cc1 (configuration not stated)	none
COc1ccc(NC(=O)c2ccc(-c3c(C)noc3C)c3ccoc23)cc1	none (no result: Beta2AR agonist, Hep lipid drop, Arrestin-AP2 inh, GRK2 aptamer HTS, NTR1 ag)
